ChEMBL document CHEMBL1139245, “Synthesis and antiinflammatory activity of some new 1,3,5-trisubstituted pyrazolines bearing benzene sulfonamide” (Bioorg Med Chem Lett, 2009)

Experiments:
Rattus norvegicus [1] = test: Antiinflammatory activity in carrageenan-induced Wistar rat paw edema model assessed as increase in paw volume at 20 mg/kg, po measured 5 hrs after carrageenan challenge relative to control; format: functional
Procedure, shortened: (§1)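 Wistar rats of either sex (150–175 g), fasted 16 h overnight, groups of six; compound dosed orally at 20 mg/kg bw. 30 min later 0.1 ml of 1% carrageenan in normal saline injected into subplantar aponeurosis of left hind paw. Paw volume read by plethysmometer at 0, 3 and 5 h; increase in volume (ml, SEM) and % inhibition versus control.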

Rattus norvegicus [2] = test: Antiinflammatory activity in carrageenan-induced Wistar rat paw edema model assessed as increase in paw volume at 20 mg/kg, po measured 3 hrs after carrageenan challenge relative to control; format: functional; procedure, shortened: as §1
[3] = target: Prostaglandin G/H synthase 2 (Ovis aries) (UniProt P79208); test: Inhibition of recombinant COX2 at 0.05 uM
[4] = target: Prostaglandin G/H synthase 1 (Ovis aries) (UniProt P05979); test: Inhibition of recombinant COX1 at 0.05 uM
Rattus norvegicus [5] = test: Gastrointestinal toxicity in Wistar rat assessed as induction of gastric ulceration at 60 mg/kg, po; format: organism-based, Stomach; parameters: dose 60 mg/kg, route oral; conditions: in vivo
Procedure, shortened: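 Acute gastric ulcerogenicity in Wistar rats given 60 mg/kg bw orally. Animals sacrificed under deep ether anesthesia 6 h after treatment. Stomachs removed and opened along the greater curvature, then examined for lesions or bleeding.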

Sequence of Prostaglandin G/H synthase 1 (Ovis aries) (P05979 whole entry, looked up): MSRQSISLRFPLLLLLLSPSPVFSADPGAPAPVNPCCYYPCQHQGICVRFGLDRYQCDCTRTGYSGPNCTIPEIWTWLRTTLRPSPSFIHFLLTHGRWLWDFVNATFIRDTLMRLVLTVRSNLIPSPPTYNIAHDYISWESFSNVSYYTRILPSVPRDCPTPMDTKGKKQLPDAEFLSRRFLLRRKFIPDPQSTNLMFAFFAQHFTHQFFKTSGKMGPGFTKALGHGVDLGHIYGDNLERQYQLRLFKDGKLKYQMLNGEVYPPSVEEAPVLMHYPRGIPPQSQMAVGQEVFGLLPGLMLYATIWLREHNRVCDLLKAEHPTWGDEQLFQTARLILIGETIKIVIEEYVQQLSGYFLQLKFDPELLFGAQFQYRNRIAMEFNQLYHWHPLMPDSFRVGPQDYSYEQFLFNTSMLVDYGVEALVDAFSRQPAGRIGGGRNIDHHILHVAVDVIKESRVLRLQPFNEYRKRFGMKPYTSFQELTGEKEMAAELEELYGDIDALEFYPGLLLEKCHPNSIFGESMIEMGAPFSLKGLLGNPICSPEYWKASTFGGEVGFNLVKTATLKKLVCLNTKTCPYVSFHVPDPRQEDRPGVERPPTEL
Sequence of Prostaglandin G/H synthase 2 (Ovis aries) (P79208 whole entry, looked up): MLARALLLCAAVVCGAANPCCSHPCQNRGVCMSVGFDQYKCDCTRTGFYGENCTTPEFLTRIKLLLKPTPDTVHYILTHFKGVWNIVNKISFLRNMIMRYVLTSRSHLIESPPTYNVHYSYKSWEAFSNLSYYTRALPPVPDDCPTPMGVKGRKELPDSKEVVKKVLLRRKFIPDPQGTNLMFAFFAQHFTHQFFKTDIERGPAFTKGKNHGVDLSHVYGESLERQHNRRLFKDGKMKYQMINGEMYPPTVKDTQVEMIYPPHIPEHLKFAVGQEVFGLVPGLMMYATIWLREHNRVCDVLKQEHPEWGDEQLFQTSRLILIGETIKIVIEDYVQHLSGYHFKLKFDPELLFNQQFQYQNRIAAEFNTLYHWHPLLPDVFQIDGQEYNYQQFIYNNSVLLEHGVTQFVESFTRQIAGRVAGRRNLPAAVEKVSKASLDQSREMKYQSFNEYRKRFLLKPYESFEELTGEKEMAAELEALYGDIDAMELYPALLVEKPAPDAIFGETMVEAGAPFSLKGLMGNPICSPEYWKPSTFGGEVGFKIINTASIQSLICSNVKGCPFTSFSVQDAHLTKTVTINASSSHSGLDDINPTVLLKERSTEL

| inhibition [3] | inhibition [4] | Compound | Activity (Rattus norvegicus [1]) | Activity (Rattus norvegicus [2]) | Activity (Rattus norvegicus [5]) |
| --- | --- | --- | --- | --- | --- |
| – | – | COc1ccc(C2CC(c3c(O)ccc4c(C)cc(=O)oc34)=NN2c2ccc(S(N)(=O)=O)cc2)cc1 (stereo unspecified) | 10.6% | 20% | – |
| 85.7% | 73.2% | COc1ccc(C2=NN(c3ccc(S(N)(=O)=O)cc3)C(c3ccccc3)C2)c(OC)c1 (stereo unspecified) | 66.5% | 70% | Non-toxic |
| – | – | COc1ccc(C2=NN(c3ccc(S(N)(=O)=O)cc3)C(c3cccc(O)c3)C2)c(OC)c1 (stereo unspecified) | 5.3% | 26.6% | – |
| – | – | COc1ccc(C2=NN(c3ccc(S(N)(=O)=O)cc3)C(c3ccccc3Cl)C2)c(O)c1 (stereo unspecified) | 35.3% | 60% | – |
| – | – | COc1ccc(C2=NN(c3ccc(S(N)(=O)=O)cc3)C(c3ccccc3)C2)c(O)c1 (stereo unspecified) | 0% | 0% | – |
| 38.6% | 30% | COc1ccc(C2=NN(c3ccc(S(N)(=O)=O)cc3)C(c3cc(OC)c(OC)c(OC)c3)C2)c(OC)c1 (stereo unspecified) | 76.6% | 83.3% | Non-toxic |
| – | – | COc1ccc(C2CC(c3ccccc3O)=NN2c2ccc(S(N)(=O)=O)cc2)cc1 (stereo unspecified) | 41.3% | 50% | – |
| – | – | Cc1ccc(-c2cc(C(F)(F)F)nn2-c2ccc(S(N)(=O)=O)cc2)cc1 [CELECOXIB] | 40% | – | – |
| – | – | COc1ccc(C2=NN(c3ccc(S(N)(=O)=O)cc3)C(c3ccc(Cl)cc3)C2)c(O)c1 (stereo unspecified) | 46.3% | 28.6% | – |
| – | – | COc1ccc(C2=NN(c3ccc(S(N)(=O)=O)cc3)C(c3ccc(Cl)cc3)C2)c(OC)c1 (stereo unspecified) | 6.6% | 25% | – |
| – | – | COc1ccc(C2=NN(c3ccc(S(N)(=O)=O)cc3)C(c3ccc(OC)c(OC)c3)C2)c(O)c1 (stereo unspecified) | 13% | 9% | – |
| – | – | COc1ccc(C2CC(c3ccc(OC)cc3O)=NN2c2ccc(S(N)(=O)=O)cc2)cc1 (stereo unspecified) | 37.3% | 27% | – |
| 42.9% | 58.8% | COc1ccc(C2=NN(c3ccc(S(N)(=O)=O)cc3)C(c3cccc([N+](=O)[O-])c3)C2)c(OC)c1 (stereo unspecified) | 57.6% | 68.8% | Non-toxic |
| – | – | COc1ccc(C2=NN(c3ccc(S(N)(=O)=O)cc3)C(c3ccccc3Cl)C2)c(OC)c1 (stereo unspecified) | 46.3% | 26.3% | – |
| – | – | COc1ccc(C2=NN(c3ccc(S(N)(=O)=O)cc3)C(c3cc(OC)c(OC)c(OC)c3)C2)c(O)c1 (stereo unspecified) | 0% | 0% | – |
| – | – | Cc1cc(=O)oc2c(C3=NN(c4ccc(S(N)(=O)=O)cc4)C(c4cccc(O)c4)C3)c(O)ccc12 (stereo unspecified) | 30.6% | 20% | – |
| – | – | COc1ccc(C2=NN(c3ccc(S(N)(=O)=O)cc3)C(c3cccc(O)c3)C2)c(O)c1 (stereo unspecified) | 8.3% | 33.3% | – |
| 50% | 60.9% | COc1ccc(C2=NN(c3ccc(S(N)(=O)=O)cc3)C(c3ccc(N(C)C)cc3)C2)c(OC)c1 (stereo unspecified) | 79.6% | 79.6% | Non-toxic |
| – | – | COc1ccc(C2CC(c3ccc(OC)cc3OC)=NN2c2ccc(S(N)(=O)=O)cc2)cc1 (stereo unspecified) | 10.6% | 49.3% | – |
| – | – | COc1ccc(C2CC(c3ccccc3O)=NN2c2ccc(S(N)(=O)=O)cc2)cc1OC (stereo unspecified) | 10.6% | 52% | – |
